High-throughput results deposited in PubChem BioAssay by several laboratories.
Yeast lifespan up – yeast lifespan extension; S. cerevisiae growth with nicotinamide, OD615; deaD strain in restrictive glucose medium; inhibition of the nicotinamide effect, % at 10 µM; actives 0.68% (n = 130,000); AID 775;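 active = inhibition above a set limit, placed 3 SD over the median of all compounds, cut at about 26% in these data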;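 note: 0% = nicotinamide-treated wells and 100% = cells grown without nicotinamide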
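Material: Modified budding yeast, DeaD strain | Medium: Restrictive glucose medium | Probe or stimulus: 1.5 mM nicotinamide | Dosing: Single dose 10 µM compound, 0.25% DMSO | Times: 48 h at 30 °C | Technique: OD615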
INS promoter inh – TRM-6 insulin promoter activity inhibition. inhibition, % at 2 µM. AID 1273. actives 0.9% (n = 130,000). TRM-6 cells, insulin promoter-eGFP reporter, imaging; reporter expression induced with tamoxifen;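 active = inhibition above the mean plus 3 SD, with well images judged a real hit on visual review, cut at about 60% in these data, passing the limit was not always enough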
RAM network inh – blocks the yeast RAM network. S. cerevisiae dse1pr::URA3 reporter, 5-FOA growth OD615, 2 d; analog-sensitive cbk1-as2 kinase mutant strain. inhibition, % at 50 µM. actives 1.8% (n = 190,000). AID 868;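 active = inhibition above a set limit, 3 SD over mean compound inhibition, cut at about 8.4% in these data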;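 note: 0% = DMSO-only wells with no growth and 100% = 10 µM 1-NA-PP1 full growth; inhibition rescues growth on 5-FOA so higher OD means more RAM inhibition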
BB579 growth dn – reduces growth of yeast BB579 in restrictive medium | inhibition, % at 10 µM | S. cerevisiae BB579 growth, OD615, 48 h | actives 0.51% (n = 140,000) | AID 804;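 active = inhibition above a set limit, 3 SD over the mean compound inhibition, cut at about 44% in these data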
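System: Saccharomyces cerevisiae DeaD strain BB579, replicative lifespan model yeast | Buffer or medium: Restrictive glucose-based CSMM-D medium | Times: 4 h preincubation and 48 h exposure at 30 °C | Detection: OD615 turbidity measurement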
Efa HMGR inh – inhibitors of class II HMG-CoA reductase from Enterococcus faecalis; purified E. faecalis HMGR, NADPH absorbance 340 nm kinetic; inhibition, % at 10 µM; actives 0.41% (n = 190,000); AID 1066;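 active = inhibition above a set limit, the median over all tested compounds plus 3 SD, cut at about 9.5% in these data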;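 note: enzyme runs in reverse so mevalonate oxidation gives rising NADPH absorbance; 0% = complete reaction with DMSO and 100% = background rate lacking mevalonate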
* = called active by the depositor; / = no result given. Only some compounds are listed: those with a hit (about 3.7% of all), similar ones and a draw of the others.

SMILES | Yeast lifespan up | INS promoter inh | RAM network inh | BB579 growth dn | Efa HMGR inh
COc1ccc(C2C(C(C)=O)=C(C)N=c3s/c(=C\c4cc(C)n(C)c4C)c(=O)n32)c(OC)c1 (stereo not given) | -5.7 | / | 8.4* | -38.0 | -1.9
CN(C)S(=O)(=O)N1CCN(c2ccc([N+](=O)[O-])c(NC3CC3)c2)CC1 | / | / | 8.6* | / | -2.1
COC(=O)c1cc(=O)n(CCc2ccc(OC)cc2)c(=Nc2ccc(F)c(Cl)c2)s1 | 2.8 | / | 9.5* | 25.0 | -5.1
CCS(=O)(=O)N1CCC(c2nc(-c3ccc(C(F)(F)F)cc3)no2)CC1 | -7.3 | -81.8 | 1.9 | -18.3 | -4.1
CCc1cc2ccc(C)cc2nc1SCC(=O)Nc1cc(OC)c(OC)cc1C(=O)O | 2.9 | -53.9 | -1.5 | -41.6 | 0.5
COC(=O)NCC12CC3CC(C1)CC(CNC(=O)OC)(C3)C2 | 37.2* | -8.7 | 1.4 | -37.6 | -2.0
Cc1ccc(NC(=O)COC(=O)/C(=C/c2cccs2)c2cccs2)cc1S(=O)(=O)N(C)C | 10.0 | -23.1 | 8.9* | -59.0 | 0.4
CC(=O)C(Cc1ccc(Cl)nc1)(Cc1ccc(Cl)nc1)C(C)=O | / | / | 1.9 | / | 10.0*
CCOC(=O)c1c(N2C(=O)Nc3ccccc3N2O)sc2c1CCCC2 | 30.0* | 19.4 | 1.8 | -30.6 | 1.3
O=C(O)C1=C[C@H](C2CC2)C[C@H](OCCCCO)O1 | / | / | 0.5 | / | -6.1
O=S1(=O)Nc2c(ccc3cccnc23)-c2ccccc21 | -12.6 | / | -2.0 | 99.7* | -4.4
CCOc1cc(S(=O)(=O)NCCc2cccc(C)c2)c(OCC)cc1-n1cnnn1 | -15.2 | -35.7 | 8.8* | 2.6 | 1.4
COc1ccc(CN(C2CCCC2)S(=O)(=O)c2ccc(-n3cnnn3)cc2)cc1 | -22.1 | 82.8* | 7.5 | -39.5 | -2.6
Cn1cccc1-c1cc(C(=O)N/N=C/C=C/c2ccccc2)[nH]n1 | / | 27.8 | 5.2 | / | -6.0
Cc1ccc(O)c(C(=O)CC(=O)c2cccc(F)c2)c1 | -3.7 | -151.8 | 0.1 | 51.1* | -2.4
Cc1ccc(C(=O)OCn2ncc(Cl)c(Cl)c2=O)cc1 | -12.0 | -193.6 | -1.6 | 86.2* | 1.8
Cc1ccc(OCc2nc(-c3cccs3)no2)c([N+](=O)[O-])c1 | / | 13.3 | 8.7* | / | -0.6
O=C(O)C1=C[C@H](c2ccc(C(F)(F)F)cc2)C[C@H](OCc2ccc(CO)cc2)O1 | / | / | -0.1 | / | -1.9
Cc1ccc2nc(-c3cc(N)cc(N)c3)oc2c1 | -31.4 | 5.6 | 2.5 | -40.6 | 13.6*
COc1ccc(-c2nn(CCC(=O)O)cc2/C=C2\SC(N)=NC2=O)cc1OC | 0.2 | 55.6 | 3.0 | -12.7 | 0.9
NC(=O)c1cc(C(=O)c2ccc(Cl)cc2)c[nH]1 | / | / | 0.9 | / | 3.3
COc1ccc(S(=O)(=O)N(C)c2ccc(C(=O)N3CCCC3)cc2)cc1 | / | -48.1 | 0.7 | / | 9.7*
Cc1ccc(SCc2cc(=O)[nH]c(Nc3nc(C)c4cccc(C)c4n3)n2)cc1 | -5.9 | 0.0 | 2.1 | -18.3 | -3.1
O=S(=O)(Nc1nc2ccccc2nc1Nc1ccc2c(c1)OCO2)c1ccc(F)cc1 | 10.5 | / | 4.0 | -17.1 | 1.7
O=C(O)c1cc(-c2ccccc2)n(-c2ccccc2C(=O)O)n1 | -12.0 | 50.0 | -0.9 | -17.2 | 9.6*
SMILES | Yeast lifespan up | INS promoter inh | RAM network inh | BB579 growth dn | Efa HMGR inh
O=C1S/C(=C/c2ccccc2F)C(=O)N1CCN=C1NS(=O)(=O)c2ccccc21 | -1.8 | -19.4 | 3.7 | -5.0 | -7.1
CCOC(=O)c1oc2ccc(CNC3CCCCC3)c(Cl)c2c1C | / | 30.8 | -1.2 | -26.7 | 6.5
O=C1C(C2=C(O)c3ccccc3C2=O)=Nc2ccccc21 | 44.6* | -440.0 | 2.7 | -9.2 | -4.1
CCOc1ccc(-n2c(=S)sc3c(=O)[nH]c(SCC(=O)NCC4CCCO4)nc32)cc1 (stereo not given) | 8.9 | -50.0 | 8.7* | -52.0 | 3.8
Cc1ccc(Cn2nnnc2CN2CCC(O)(c3cccnc3)CC2)cc1 | / | 78.6* | 1.1 | / | -3.2
Cc1cc2ccccn2c1C(=O)c1ccc([N+](=O)[O-])o1 | / | -63.6 | 1.4 | / | -9.1
Cc1cc(C)n(C(=O)COc2ccccc2C)n1 | / | 58.8 | 0.5 | -55.3 | 13.0*
COc1ccc(C(=O)NC(=S)Nc2cccnc2)cc1[N+](=O)[O-] | / | / | 1.9 | / | -7.3
C(=C\c1nc2ccccc2[nH]1)/c1ccccc1 | -19.0 | 93.3* | 0.9 | -41.1 | 0.7
O=C(O)c1cc(-c2ccc(Cl)cc2)n(-c2ccccc2)n1 | / | 64.3 | -1.6 | / | 3.1
O=C1CC(c2ccccc2)CC(=O)C1Sc1ccc(Cl)cc1 (stereo not given) | 39.6* | 1.6 | 1.8 | -3.4 | -4.8
COc1ccc(C(=O)On2c(-c3ccc(Br)cc3)nc3ccccc3c2=O)cc1 | 96.0* | -6.2 | 2.7 | -32.7 | 2.7
COc1ccc(N2CCN(Cc3nc4c(c(=O)[nH]c(=O)n4C)n3CCCc3ccccc3)CC2)cc1 | 10.9 | 12.5 | 1.0 | -54.2 | -10.6
Cc1ccc(CN2CCN(/N=C/c3ccc(C)s3)CC2)c(C)c1 | 7.4 | -3.3 | 1.6 | -19.1 | 0.8
Cn1c(=S)n(C)c2ccccc21 | / | 41.7 | 1.7 | / | 1.9
Cc1cc(C)nc(NC(=NCCc2c[nH]c3ccccc23)NC(=O)c2ccco2)n1 | -21.3 | -42.4 | 9.8* | -52.4 | 0.7
C/C(=N\NC(=O)c1cc(-c2cccc([N+](=O)[O-])c2)n[nH]1)c1ccccc1O | 0.2 | / | 3.7 | -22.0 | -1.9
N#Cc1cc2c(nc1SCc1ccccc1)CCCCC2 | -15.5 | -13.2 | 1.2 | -42.5 | -6.1
O=S(=O)(Nc1ccc(-c2csc(-c3ccccc3)n2)cc1)c1ccc(F)cc1 | -23.1 | 7.4 | 5.9 | 69.0* | -3.3
CC(C)=C(C#N)c1nc2ccccc2s1 | -16.2 | -94.9 | 1.2 | -0.2 | 2.5
COC(=O)[C@@H]1C[C@H]1[C@@H](NC(=O)c1ccccc1)c1ccccc1 | -2.0 | -47.6 | -0.3 | -6.4 | 1.5
CCOC(=O)c1c(N)nn(C(=O)C(C)C)c1-c1ccc(OC)cc1 | -10.6 | 79.3* | -0.3 | -75.2 | -7.0
COc1cccc(/C=N/Nc2nccnc2Cl)c1O | / | 0.0 | -0.1 | / | -4.2
Clc1ccc(N=c2ssnc2Cl)cc1 | / | 62.5 | -1.5 | 76.9* | 1.0
O=C(Oc1ccccc1)n1c(=S)oc2ccccc21 | -11.8 | -10.3 | 0.0 | -9.7 | -4.8
SMILES | Yeast lifespan up | INS promoter inh | RAM network inh | BB579 growth dn | Efa HMGR inh
COc1ccc(-c2cc(=O)n(-c3nc4ccccc4[nH]3)[nH]2)cc1 | -24.5 | 60.0 | 0.9 | 95.7* | -5.1
Cc1cccc(C)c1N1CCN(S(=O)(=O)c2ccc(F)cc2)CC1 | -1.0 | -462.5 | 9.2* | -56.9 | 5.2
Nc1cc2c(cc1C(=O)c1ccc(Cl)cc1)OCCO2 | -14.9 | 75.9* | -0.7 | -31.4 | -5.5
CCc1ccc(/C=C(\Cl)c2nc3cc(Cl)ccc3c(=O)[nH]2)cc1 | -1.6 | 29.0 | 1.2 | -24.5 | -0.9
Cc1cccc(C)c1Nc1c(-c2ccc(N3CCOCC3)cc2)nc2ncccn12 | -1.2 | 38.1 | -0.4 | 11.1 | 6.1
Cc1cccc(C(=O)NNC(=O)c2ccccc2)c1 | -5.0 | 13.7 | 2.4 | -42.1 | -0.8
